Measured values gathered from unrelated publications.
Lines come from different studies, so protocols differ.
Effect on: cell growth or viability

| Structure (SMILES) | cell line | method | concentration | time | quantity | value |
| --- | --- | --- | --- | --- | --- | --- |
| CC1=C(O)C(=O)C=C2C1=CC=C1[C@@]2(C)CC[C@@]2(C)[C@@H]3C[C@](C)(C(=O)OCCCn4cc(C=O)c5ccccc54)CC[C@]3(C)CC[C@]12C | AGS | MTT | – | 48 h | IC50 | 320 nM |
| Cc1cc(N(CCOS(C)(=O)=O)CCOS(C)(=O)=O)ccc1C=O | SN12K1 | – | – | – | IC50 | 0.79 µg/mL |
| CCCc1cc(=O)n2nc(NCc3c(F)cc(Cl)cc3F)c(C#N)c2[nH]1 | U-87 MG | ATP luminescence | – | 72 h | IC50 | > 50000 nM |
| O=c1c2ccccc2nc(S)n1-c1ccccc1 | HCT-116 | LDH | 200 µg/mL | 24 h | viability | 73.5% |
| COc1cc2c(c3c1C(=O)C[C@@H](c1ccccc1)O3)[C@H]1[C@@H](O2)OC(C)(C)[C@@H]1OC(C)=O | Raji | MTS | – | 72 h | IC50 | > 10000 nM |
| CC(C)C[C@@H]1NC(=O)[C@H](Cc2ccccc2)NC(=O)[C@H](CCCCN)NC(=O)[C@H](CC(C)C)NC(=O)[C@H](C(C)C)NC1=O | HCT-116 | thymidine uptake | 10 µM | 72 h | inhibition | 0% |
| CN[C@@H]1C[C@H]2O[C@@](C)([C@@H]1OC)n1c3ccccc3c3c4c(c5c6ccccc6n2c5c31)C(=O)NC4 | SHP77 | MTT | – | – | IC50 | 16 nM |
| CC[C@@]1(OC(=O)[C@H](C)N)C(=O)OCc2c1cc1n(c2=O)Cc2cc3cc4c(cc3nc2-1)OCO4 | HCT-116 | MTT | – | – | IC50 | 80 nM |
| C=CC(=O)Nc1cc(Nc2nccc(-c3cn(C)c4ccccc34)n2)c(OC)cc1N(C)CCN(C)C | PC-9 | – | – | 72 h | IC50 | 8 nM |
| Cc1cccc2c(CNCC3(N4CCCC4)COC3)c[nH]c12 | U-87 MG | – | 30 µM | 48 h | viability | 3.42% |
| CC[C@@]1(OC(=O)C(C)c2ccc(CC(C)C)cc2)C(=O)OCc2c1cc1n(c2=O)Cc2cc3cc4c(cc3nc2-1)OCO4 (some centres unmarked) | HCT-116 | MTT | – | – | IC50 | > 5000 nM |
| COc1cccc2c1C(=O)c1c(O)c3c(c(O)c1C2=O)C[C@@](O)(C(=O)CO)C[C@@H]3O[C@H]1C[C@H](N)[C@H](O)[C@H](C)O1 | SK-OV-3 | – | – | 48 h | IC50 | 1.2 µg/mL |
| CC[C@H](C)[C@H](N)C(=O)O[C@]1(CC)C(=O)OCc2c1cc1n(c2=O)Cc2cc3cc4c(cc3nc2-1)OCO4 | HCT-116 | MTT | – | – | IC50 | 64 nM |
| Cc1cccc(-n2ncc(Cl)c(Cl)c2=O)c1 | PC-9 | resazurin | – | 96 h | IC50 | 650 nM |
